Reference: ChEMBL document CHEMBL2203099, “Identification of a crucial amino acid in the helix position 6.51 of human tachykinin neurokinin 1 and 3 receptors contributing to the insurmountable mode of antagonism by dual NK₁/NK₃ antagonists” (J Med Chem, 2012)
The source made the active and inactive calls. The rule behind the calls is not given here. Where a SMILES comes first, the peptide text is derived from it. [ ]: non-standard residue; d: D form. NMeF = CN[C@@H](Cc1ccccc1)C(=O)O

Assays:
[1] = system: Substance-P receptor (Homo sapiens), P25103 [F264Y]; assay: Noncompetitive inhibition of human NK1 F264Y6.51 mutant receptor expressed in HEK293 cells assessed as decrease in SP1-induced [3H]IP accumulation after 20 mins; format: cell-based
Substance-P receptor (Homo sapiens), P25103 [F264Y], sequence (P25103 whole entry F264Y): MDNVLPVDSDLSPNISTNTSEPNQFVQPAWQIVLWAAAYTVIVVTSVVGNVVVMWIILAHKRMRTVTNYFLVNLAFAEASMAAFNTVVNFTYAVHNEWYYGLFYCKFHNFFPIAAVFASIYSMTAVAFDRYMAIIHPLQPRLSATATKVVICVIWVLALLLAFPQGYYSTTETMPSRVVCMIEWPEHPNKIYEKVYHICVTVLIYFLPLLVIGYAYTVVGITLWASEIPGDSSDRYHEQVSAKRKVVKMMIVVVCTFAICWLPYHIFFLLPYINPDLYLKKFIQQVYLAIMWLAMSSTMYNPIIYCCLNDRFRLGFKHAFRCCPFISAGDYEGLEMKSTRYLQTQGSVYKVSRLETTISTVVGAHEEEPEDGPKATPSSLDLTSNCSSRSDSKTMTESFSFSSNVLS

[2] = biological target: T1, Substance-P receptor (Homo sapiens, UniProt P25103); assay: Displacement of radioligand [3H]SP from wild type human NK1 receptor expressed in HEK293 cells; format: cell-based
T1 sequence (P25103 whole entry): as the sequence (P25103 whole entry F264Y) above, with Y264F counted along it
Outline: (§1)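 Membranes from transiently transfected HEK293 cells, 2.5 μg protein/well, in 50 mM HEPES pH 7.4 with 3 mM MnCl2, phosphoramidon, leupeptin and 0.04% BSA. 10 competitor concentrations (0.0003–10 μM), 90 min at rt. Nonspecific binding with 10 μM NK1 antagonist. Filtration, then scintillation counting. Ki by Cheng–Prusoff. Three experiments, each in duplicate.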

[3] = biological target: T2, Neuromedin-K receptor (Homo sapiens, UniProt P29371); assay: Displacement of [3H]osanetant from wild type human NK3 receptor expressed in HEK293 cells; format: cell-based
T2 sequence (P29371 whole entry): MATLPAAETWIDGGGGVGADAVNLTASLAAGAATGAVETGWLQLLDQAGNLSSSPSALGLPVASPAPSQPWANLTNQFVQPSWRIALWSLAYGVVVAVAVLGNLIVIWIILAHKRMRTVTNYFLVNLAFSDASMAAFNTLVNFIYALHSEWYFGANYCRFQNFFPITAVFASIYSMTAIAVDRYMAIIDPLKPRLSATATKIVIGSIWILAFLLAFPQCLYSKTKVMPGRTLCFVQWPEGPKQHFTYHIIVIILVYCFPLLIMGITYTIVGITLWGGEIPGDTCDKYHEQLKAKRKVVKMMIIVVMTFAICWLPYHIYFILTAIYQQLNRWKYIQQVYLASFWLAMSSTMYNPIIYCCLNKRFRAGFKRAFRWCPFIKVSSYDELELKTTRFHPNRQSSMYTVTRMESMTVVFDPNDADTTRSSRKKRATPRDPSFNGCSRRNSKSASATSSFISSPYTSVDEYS

[4] = system: HEK293; assay: Selectivity ratio of Ki for wild type human NK3 receptor expressed in HEK293 cells to Ki for human NK3 Y315F6.51 mutant expressed in HEK293 cells; format: cell-based
[5] = biological target: Substance-P receptor (Homo sapiens, UniProt P25103, F264Y); assay: Displacement of radioligand [3H]SP from human NK1 F264Y6.51 mutant expressed in HEK293 cells; format: cell-based; outline: as §1
Substance-P receptor (Homo sapiens, UniProt P25103, F264Y), sequence (P25103 whole entry F264Y): as the sequence (P25103 whole entry F264Y) above

[6] = biological target: T1, Substance-P receptor; assay: Noncompetitive inhibition of wild type human NK1 receptor expressed in HEK293 cells assessed as decrease in SP1-induced [3H]IP accumulation after 20 mins; format: cell-based
[7] = biological target: T3, Neuromedin-K receptor (Homo sapiens, UniProt P29371, Y315F); assay: Displacement of radioligand [3H]osanetant at human NK3 Y315F6.51 mutant expressed in HEK293 cells; format: cell-based
T3 sequence (P29371 whole entry Y315F): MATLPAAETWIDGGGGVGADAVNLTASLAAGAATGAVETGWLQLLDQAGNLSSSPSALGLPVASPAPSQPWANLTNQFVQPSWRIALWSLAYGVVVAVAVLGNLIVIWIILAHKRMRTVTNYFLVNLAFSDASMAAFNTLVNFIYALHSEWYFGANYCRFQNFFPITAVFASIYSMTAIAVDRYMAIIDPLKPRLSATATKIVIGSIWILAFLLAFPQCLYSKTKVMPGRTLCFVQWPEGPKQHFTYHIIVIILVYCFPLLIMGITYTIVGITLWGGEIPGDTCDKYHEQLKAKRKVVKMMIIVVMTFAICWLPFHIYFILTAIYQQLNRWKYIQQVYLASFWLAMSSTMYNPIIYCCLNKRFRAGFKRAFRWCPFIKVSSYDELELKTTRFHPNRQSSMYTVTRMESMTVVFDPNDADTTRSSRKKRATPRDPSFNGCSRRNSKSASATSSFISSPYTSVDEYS

[8] = biological target: T3, Neuromedin-K receptor; assay: Competitive inhibition at human NK3 Y315F6.51 mutant expressed in HEK293 cells assessed as decrease in [MePhe7]NKB-induced [3H]IP accumulation after 20 mins; format: cell-based; details: read-out: pA2 (converted)
Outline: (§2)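 HEK293 cells transiently expressing human NK3 WT or mutant, labeled with myo-[³H]inositol in LiCl buffer. Antagonist preincubated 20 min at 37 °C, then [MePhe⁷]NKB (0.01 nM–1 μM) added for 45 min at 37 °C. [³H]IP read by SPA beads. Schild analysis of EC50 shift and Emax depression across increasing antagonist concentrations gives pA2, slope and mode of antagonism.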

[9] = biological target: T2, Neuromedin-K receptor; assay: Competitive inhibition at wild type human NK3 expressed in HEK293 cells assessed as decrease in [MePhe7]NKB-induced [3H]IP accumulation after 20 mins; format: cell-based; details: read-out: pA2 (converted); outline: as §2
[10] = biological target: Neuromedin-K receptor (Homo sapiens, UniProt P29371, H316W); assay: Agonist activity at human NK3 H316W mutant expressed in HEK293 cells assessed as [3H]IP accumulation after 45 mins; format: functional, cell-based
Neuromedin-K receptor (Homo sapiens, UniProt P29371, H316W), sequence (P29371 whole entry H316W): as the sequence (P29371 whole entry Y315F) above, with F315Y, H316W counted along it
Outline: (§3)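 Human NK3 (WT or point mutant) transiently transfected into HEK293 cells and labeled with 5 μCi/mL myo-[³H]inositol. Assay buffer HBSS/20 mM HEPES pH 7.4 with 8 mM LiCl. [MePhe⁷]NKB at 0.01 nM–1 μM for 45 min at 37 °C. Lysis in 20 mM formic acid; [³H]IP captured on yttrium silicate SPA beads. EC50 and Hill slope from a four-parameter fit. Emax given as % of the WT fitted maximum from the same day.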

[11] = biological target: T2, Neuromedin-K receptor; assay: Agonist activity at wild type human NK3 receptor expressed in HEK293 cells assessed as [3H]IP accumulation after 45 mins; format: functional, cell-based; outline: as §3
[12] = biological target: Neuromedin-K receptor (Homo sapiens, UniProt P29371, Y247W); assay: Agonist activity at human NK3 Y247W mutant expressed in HEK293 cells assessed as [3H]IP accumulation after 45 mins; format: functional, cell-based; outline: as §3
Neuromedin-K receptor (Homo sapiens, UniProt P29371, Y247W), sequence (P29371 whole entry Y247W): as the sequence (P29371 whole entry Y315F) above, with Y247W, F315Y counted along it

[13] = biological target: Neuromedin-K receptor (Homo sapiens, UniProt P29371, Y247F); assay: Agonist activity at human NK3 Y247F mutant expressed in HEK293 cells assessed as [3H]IP accumulation after 45 mins; format: functional, cell-based; outline: as §3
Neuromedin-K receptor (Homo sapiens, UniProt P29371, Y247F), sequence (P29371 whole entry Y247F): as the sequence (P29371 whole entry Y315F) above, with Y247F, F315Y counted along it

[14] = biological target: T1, Substance-P receptor; assay: Binding affinity at human NK1 receptor
[15] = biological target: Neuromedin-K receptor (Homo sapiens, UniProt P29371, H316F); assay: Agonist activity at human NK3 H316F mutant expressed in HEK293 cells assessed as [3H]IP accumulation after 45 mins; format: functional, cell-based; outline: as §3
Neuromedin-K receptor (Homo sapiens, UniProt P29371, H316F), sequence (P29371 whole entry H316F): as the sequence (P29371 whole entry Y315F) above, with F315Y, H316F counted along it

[16] = biological target: Neuromedin-K receptor (Homo sapiens, UniProt P29371, Y247A); assay: Agonist activity at human NK3 Y247A mutant expressed in HEK293 cells assessed as [3H]IP accumulation after 45 mins; format: functional, cell-based; outline: as §3
Neuromedin-K receptor (Homo sapiens, UniProt P29371, Y247A), sequence (P29371 whole entry Y247A): as the sequence (P29371 whole entry Y315F) above, with Y247A, F315Y counted along it

Row | inhibition [1] | Ki [2] [nM] | Ki [3] [nM] | Ki [5] [nM] | inhibition [6] | Ki [7] [nM] | Kb [8] [nM] | Kb [9] [nM] | EC50 [10] [nM] | EC50 [11] [nM] | EC50 [12] | EC50 [13] [nM] | Ki [14] [nM] | EC50 [15] | EC50 [16] | Structure (SMILES) | Ratio Ki [4]
1 | Active | 1.4 | 3.5 | 1.7 | Active | 1 | 37.2 | 97.7 |  |  |  |  |  |  |  | Cc1cc(F)ccc1-c1cc(N2CCC3(CC2)OCCS3(=O)=O)ncc1N(C)C(=O)C(C)(C)c1cc(C(F)(F)F)cc(C(F)(F)F)c1 | 3.5
2 | Active | 1.3 | 11.9 | 2.1 | Active | 2.5 | 20.9 | 120 |  |  |  |  |  |  |  | Cc1cc(F)ccc1-c1cc(N2CC[C@H](O)C2)ncc1N(C)C(=O)C(C)(C)c1cc(C(F)(F)F)cc(C(F)(F)F)c1 | 4.8
3 | Active | 0.4 | 2.4 | 1.4 | Active | 0.7 | 2.45 | 123 |  |  |  |  |  |  |  | Cc1cc(F)ccc1-c1cc(N2CCN(S(C)(=O)=O)CC2)ncc1N(C)C(=O)C(C)(C)c1cc(C(F)(F)F)cc(C(F)(F)F)c1 | 3.4
4 |  |  |  |  |  |  |  |  | 3.48 | 0.71 | Not Active | 2.22 | > 10000 | Not Active | Not Active | CSCC[C@H](NC(=O)[C@H](CC(C)C)NC(=O)CNC(=O)[C@H](Cc1ccccc1)N(C)C(=O)[C@H](Cc1ccccc1)NC(=O)[C@H](Cc1ccccc1)NC(=O)[C@H](CC(=O)O)NC(=O)[C@H](Cc1cnc[nH]1)NC(=O)[C@H](CCSC)NC(=O)[C@@H](N)CC(=O)O)C(N)=O (H-DMHDFF[NMeF]GLM-NH2) | 

Row | Structure (SMILES) | inhibition [1] | Ki [2] [nM] | Ki [3] [nM] | Ki [5] [nM] | inhibition [6] | Ki [7] [nM] | Kb [8] [nM] | Kb [9] [nM] | EC50 [10] [nM] | EC50 [11] [nM] | EC50 [12] | EC50 [13] [nM] | Ki [14] [nM] | EC50 [15] | EC50 [16] | Ratio Ki [4]
5 | COc1ccccc1CN[C@H]1C2CCN(CC2)[C@H]1C(c1ccccc1)c1ccccc1 [CP-96345] |  |  | > 10000 |  |  |  |  |  |  |  |  |  |  |  |  | 
